ChEMBL document CHEMBL3779798, “Novel seleno- and thio-urea derivatives with potent in vitro activities against several cancer cell lines” (Eur J Med Chem, 2016)

Assays:
Format in all cases: functional, cell-based
[1] = Anticancer activity against human BxPC3 cells assessed as inhibition of cell growth after 72 hrs by MTT assay; conditions: BXPC-3, 72 h
Outline: (§1)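 MTT assay at 3,000 cells/well. Cells treated with DMSO or seven concentrations from 0.5 to 50 µM for 24, 48 or 72 h. MTT added 3 h before the end point; formazan dissolved in DMSO and read at 570 and 630 nm. IC50 is the concentration giving 50% growth inhibition. Media: PANC-1, BxPC3 and 1205Lu in DMEM; DU145 and A549 in RPMI 1640; HT29, HCT116 and RKO in McCoy's 5A, all with 10% FBS and pen/strep, at 37 °C and 5% CO2.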

[2] = Anticancer activity against human PANC1 cells assessed as inhibition of cell growth after 24 hrs by MTT assay; conditions: PANC-1, 24 h; outline: as §1
[3] = Anticancer activity against human 1205 Lu cells assessed as inhibition of cell growth after 48 hrs by MTT assay; outline: as §1
[4] = Anticancer activity against human PANC1 cells assessed as inhibition of cell growth after 72 hrs by MTT assay; conditions: PANC-1, 72 h; outline: as §1
[5] = Anticancer activity against human DU145 cells assessed as inhibition of cell growth after 72 hrs by MTT assay; conditions: DU-145, 72 h; outline: as §1
[6] = Anticancer activity against human BxPC3 cells assessed as inhibition of cell growth after 48 hrs by MTT assay; conditions: BXPC-3, 48 h; outline: as §1
A549 [7] = test: Anticancer activity against human A549 cells assessed as inhibition of cell growth after 72 hrs by MTT assay; conditions: A549, 72 h; outline: as §1
[8] = Anticancer activity against human HCT116 cells assessed as inhibition of cell growth after 48 hrs by MTT assay; conditions: HCT-116, 48 h; outline: as §1
[9] = Anticancer activity against human BxPC3 cells assessed as inhibition of cell growth after 24 hrs by MTT assay; conditions: BXPC-3, 24 h; outline: as §1
A549 [10] = test: Anticancer activity against human A549 cells assessed as inhibition of cell growth after 48 hrs by MTT assay; conditions: A549, 48 h; outline: as §1
[11] = Anticancer activity against human DU145 cells assessed as inhibition of cell growth after 24 hrs by MTT assay; conditions: DU-145, 24 h; outline: as §1
[12] = Anticancer activity against human 1205 Lu cells assessed as inhibition of cell growth after 72 hrs by MTT assay; outline: as §1
[13] = Anticancer activity against human PANC1 cells assessed as inhibition of cell growth after 48 hrs by MTT assay; conditions: PANC-1, 48 h; outline: as §1
[14] = Anticancer activity against human 1205 Lu cells assessed as inhibition of cell growth after 24 hrs by MTT assay; outline: as §1
[15] = Anticancer activity against human HCT116 cells assessed as inhibition of cell growth after 24 hrs by MTT assay; conditions: HCT-116, 24 h; outline: as §1
[16] = Anticancer activity against human DU145 cells assessed as inhibition of cell growth after 48 hrs by MTT assay; conditions: DU-145, 48 h; outline: as §1
[17] = Anticancer activity against human HCT116 cells assessed as inhibition of cell growth after 72 hrs by MTT assay; conditions: HCT-116, 72 h; outline: as §1
A549 [18] = test: Anticancer activity against human A549 cells assessed as inhibition of cell growth after 24 hrs by MTT assay; conditions: A549, 24 h; outline: as §1

SMILES	IC50 (A549 [7]) [µM]	IC50 (A549 [10]) [µM]	IC50 (A549 [18]) [µM]	IC50 [1] [µM]	IC50 [2] [µM]	IC50 [3] [µM]	IC50 [4] [µM]	IC50 [5] [µM]	IC50 [6] [µM]	IC50 [8] [µM]	IC50 [9] [µM]	IC50 [11] [µM]	IC50 [12] [µM]	IC50 [13] [µM]	IC50 [14] [µM]	IC50 [15] [µM]	IC50 [16] [µM]	IC50 [17] [µM]
N=C(N)[Se]Cc1cc2c(cc1Br)OCO2	36.3	> 50	> 50	36.9	> 50	> 50	16.5	> 50	> 50	31.8	> 50	> 50	21.8	24.7	> 50	> 50	> 50	23.9
N=C(N)[Se]Cc1c2ccccc2nc2ccccc12	6.2	14.9	34.4	8.2	12.1	16.7	9.8	12.9	10.5	16.7	20.4	31.8	11.6	11.6	13	31.8	14.9	14.4
Cc1noc(C)c1CSC(=N)N	> 50	> 50	> 50	47.2	> 50	> 50	> 50	> 50	> 50	> 50	> 50	> 50	> 50	> 50	> 50	> 50	> 50	> 50
N=C(N)[Se]Cc1ccc2c(c1)C(=O)c1ccccc1C2=O	1.9	2.2	8.9	> 50	> 50	14.5	31.4	8.2	> 50	12.6	> 50	21.4	11.3	> 50	17.4	> 50	6.2	5.9
COc1cc2oc(=O)cc(CSC(=N)N)c2cc1OC	> 50	> 50	> 50	> 50	> 50	> 50	> 50	> 50	> 50	> 50	> 50	> 50	37.4	> 50	> 50	> 50	> 50	> 50

The next lines start with results.

IC50 (A549 [7]) [µM]	IC50 (A549 [10]) [µM]	IC50 (A549 [18]) [µM]	SMILES	IC50 [1] [µM]	IC50 [2] [µM]	IC50 [3] [µM]	IC50 [4] [µM]	IC50 [5] [µM]	IC50 [6] [µM]	IC50 [8] [µM]	IC50 [9] [µM]	IC50 [11] [µM]	IC50 [12] [µM]	IC50 [13] [µM]	IC50 [14] [µM]	IC50 [15] [µM]	IC50 [16] [µM]	IC50 [17] [µM]
> 50	> 50	> 50	N=C(N)SCc1nc2ccccc2nc1CSC(=N)N	> 50	> 50	> 50	> 50	> 50	> 50	> 50	> 50	> 50	> 50	> 50	> 50	> 50	> 50	> 50
> 50	> 50	> 50	N=C(N)SCc1ccc(-n2cccc2)cc1	24.6	> 50	> 50	40.6	31.7	> 50	> 50	> 50	> 50	> 50	> 50	> 50	> 50	> 50	31.5
> 50	> 50	> 50	N=C(N)SCc1ccc([N+](=O)[O-])o1	> 50	> 50	> 50	> 50	> 50	> 50	30.8	> 50	> 50	> 50	> 50	> 50	> 50	> 50	7
> 50	> 50	> 50	N=C(N)SCc1cc2c(cc1Br)OCO2	44.3	> 50	> 50	34.3	> 50	> 50	34.8	> 50	> 50	> 50	40.5	> 50	> 50	> 50	22.1
